The source of these data is ChEMBL document CHEMBL2176901, “Pyrrolo[3,4-h]quinolinones a new class of photochemotherapeutic agents” (Bioorg Med Chem, 2011).

Data set [1] concerns Nucleic Acid. Description: Binding affinity to salmon testes DNA at drug/DNA ratio of 0.02 by linear dichroism analysis. In kind it is nucleic-acid assay. Conditions: Salmonidae. The procedure, abridged: (§1)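 Flow linear dichroism in 10 mM phosphate buffer pH 7.2. Samples oriented in a rotating cylindrical cuvette (0.14 cm path, 800 rpm) at several drug/DNA ratios.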
Data set [2] has as its system MCF7. Description: Phototoxicity in 2.5 J/cm'2 UV-A irradiated human MCF7 cells assessed as cell viability after 72 hrs by MTT assay in presence of radical scavenger DABCO. The class given is functional, cell-based. The procedure, abridged:
(§2)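 MCF-7 cells given compound plus scavenger in HBSS, 30 min at 37 °C, then UV-A (2.5 J/cm², 365 nm lamp). Medium replaced; viability by MTT after 72 h. Means ± SEM of at least three independent experiments.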
Background: Formazan colour is commonly taken as a measure of viable cells.

Data set [3] deals with Jurkat. Description: Induction of apoptosis in UV-A irradiated human Jurkat cells assessed as increase in number of damaged lysosomes after 6 to 24 hrs by acridine orange- based flow cytometry. The class given is functional, cell-based. The procedure, abridged: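 Lysosomal stability in Jurkat cells 6, 12 and 24 h after UV-A (2.5 J/cm²) with compound. Cells resuspended in RPMI-1640 with 1 µM acridine orange; flow cytometry, excitation 488 nm, emission in FL3. Mean ± SEM of three experiments.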
A general note: In flow cytometry, cells or beads pass a laser one at a time.

Data set [4] relates to Jurkat. Description: Induction of apoptosis in 3.75 J/cm'2 UV-A irradiated human Jurkat cells assessed as necrotic cells at 10 uM after 24 hrs by Annexin-V-FITC and propidium iodide based flow cytometry (reference value: 4.2 %). In kind it is functional.
Data set [5] is described as follows: Photodegradation of the compound in DMSO assessed as formation of photoproducts at 20 uM at 1.3 to 14.1 J/cm'2 UV-A irradiation. The class given is physicochemical. The procedure, abridged: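 Compound solutions at 20 μM in DMSO exposed to increasing UV-A doses (HPW 125 lamps, mainly 365 nm, 4.0 mW cm⁻²). Absorption spectra recorded after each dose; isosbestic points noted.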

Data set [6] concerns Jurkat. Description: Cell cycle arrest in UV-A irradiated human Jurkat cells assessed as accumulation at Sub G1 phase at 10 uM after 24 hrs by propidium iodide based flow cytometry (reference value: 0.1 %). In kind it is functional. The procedure, abridged:
(§3)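 Exponentially growing Jurkat cells (5×10^5) irradiated with UV-A (365 nm lamp, 2.5 J/cm²) in presence of compound. After 24 h: fixed in ice-cold 70% ethanol, lysed with RNAse A, stained with PI (10 µg/ml), analysed by flow cytometry. Phases calculated on living cells; subG1 is hypodiploid DNA peak.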

Data set [7] has as its system Nucleic Acid. Description: Binding affinity to salmon testes DNA at drug/DNA ratio of 0.01 by linear dichroism analysis. In kind it is nucleic-acid assay. The settings on record: Salmonidae. The method, boiled down: as §1
The subject of data set [8] is Jurkat. Description: Phototoxicity in 3.75 J/cm'2 UV-A irradiated human Jurkat cells after 72 hrs by MTT assay. Conditions: light or radiation study. In kind it is functional, cell-based. The procedure, abridged:
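Jurkat cells (8 × 10³/well) in RPMI-1640 with 10% FBS, held 18 h at 37 °C, 5% CO2. Compound stock in DMSO was diluted in HBSS pH 7.2 and added for 30 min at 37 °C. Cells were UV-A irradiated (lamp mainly 365 nm, 4.0 mW/cm²), then returned to medium for 72 h. MTT readout. IC50 is the mean ± SEM of three experiences.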

For data set [9], the system named is Jurkat. Description: Induction of apoptosis in 3.75 J/cm'2 UV-A irradiated human Jurkat cells assessed as early apoptotic cells at 5 uM after 24 hrs by Annexin-V-FITC and propidium iodide based flow cytometry (reference value: 1.9 %). In kind it is functional.
In data set [10] the test system is Jurkat. Description: Cell cycle arrest in UV-A irradiated human Jurkat cells assessed as accumulation at G2/M phase at 10 uM after 24 hrs by propidium iodide based flow cytometry (reference value: 10.3 %). In kind it is functional. The procedure, abridged:
as §3

Data set [11] relates to MCF7. Description: Phototoxicity in 2.5 J/cm'2 UV-A irradiated human MCF7 cells assessed as cell viability after 72 hrs by MTT assay in presence of radical scavenger NaN3. In kind it is functional, cell-based. The method, boiled down:
as §2

Data set [12] relates to Jurkat. Description: Cell cycle arrest in UV-A irradiated human Jurkat cells assessed as accumulation at S phase at 10 uM after 24 hrs by propidium iodide based flow cytometry (reference value: 25.3 %). In kind it is functional. The procedure, abridged: as §3
Data set [13] relates to Jurkat. Description: Induction of apoptosis in 3.75 J/cm'2 UV-A irradiated human Jurkat cells assessed as late apoptotic cells at 10 uM after 24 hrs by Annexin-V-FITC and propidium iodide based flow cytometry (reference value: 2.9 %). The class given is functional.
In data set [14] the test system is Nucleic Acid. Description: Induction of photo-induced DNA damage in Escherichia coli pBR322 DNA at drug:DNA ratio of 1:3 by agarose gel electrophoresis in presence of nitrogen flux. The class given is nucleic-acid assay. The method, boiled down: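 Supercoiled pBR322 (100 ng) in 10 mM phosphate buffer pH 7.2 irradiated with UV-A (3.75 J/cm²) at [DNA]/[drug] 1/3, with additives, under nitrogen or in deuterated buffer as stated. Aliquots then incubated at 37 °C with Fpg or Endo III. Run on 1% agarose in TAE, 80 V for 2 h, stained with ethidium bromide; Form I/II fractions from band densitometry.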

Data set [15] has as its system Jurkat. Description: Cell cycle arrest in UV-A irradiated human Jurkat cells assessed as accumulation at S phase at 5 uM after 24 hrs by propidium iodide based flow cytometry (reference value: 25.3 %). The class given is functional. The procedure, abridged: as §3
For data set [16], the system named is HL-60. Description: Phototoxicity in 3.75 J/cm'2 UV-A irradiated human HL60 cells after 72 hrs by MTT assay. In kind it is functional, cell-based. The settings on record: HL-60, light or radiation study. The procedure, abridged:
(§4)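 HL-60 and Jurkat (8×10³/well, RPMI-1640) and MCF-7, LoVo, NCTC-2544 (5×10³/well; DMEM or Ham's F12) preincubated 18 h at 37 °C, 5% CO₂. Compound in DMSO diluted in HBSS pH 7.2, 30 min at 37 °C, then UV-A at 2.5 or 3.75 J/cm². Medium replaced, 72 h incubation, MTT read-out. IC50 as mean ± SEM of three experiments.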

The nature of data set [17]: Phototoxicity in 3.75 J/cm'2 UV-A irradiated human NCTC-2544 cells after 72 hrs by MTT assay. The class given is functional, cell-based. Conditions: NCTC-2544, light or radiation study. The method, boiled down:
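Seeded at 5 × 10³ cells/well with 10% FBS: MCF-7 and NCTC-2544 in DMEM, LoVo in Ham's F12. Pre-incubated 18 h at 37 °C, 5% CO2. Compound (DMSO stock diluted in HBSS pH 7.2) was applied for 30 min at 37 °C, then UV-A irradiation (mainly 365 nm, 4.0 mW/cm²). Medium was restored for 72 h before MTT. IC50 is the mean ± SEM of three experiences.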

For data set [18], the system named is Nucleic Acid. Description: Binding affinity to salmon testes DNA at 10 uM by fluorescence titration. The settings on record: Salmonidae. The class given is nucleic-acid assay. The method, boiled down:
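Fluorimetric titration of compound (10 μM) with increasing stDNA (0 to 100 μM) in 10 mM phosphate buffer pH 7.2; quenching of compound fluorescence monitored.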

In data set [19] the test system is Jurkat. Description: Induction of apoptosis in 3.75 J/cm'2 UV-A irradiated human Jurkat cells assessed as viable cells at 5 uM after 24 hrs by Annexin-V-FITC and propidium iodide based flow cytometry (reference value: 91 %). The class given is functional. The settings on record: light or radiation study, read-out: Activity.
For data set [20], the system named is Jurkat. Description: Cell cycle arrest in UV-A irradiated human Jurkat cells assessed as accumulation at G1 phase at 10 uM after 24 hrs by propidium iodide based flow cytometry (reference value: 64.4 %). The class given is functional. The procedure, abridged: as §3
Data set [21] concerns HL-60. Description: Phototoxicity in 2.5 J/cm'2 UV-A irradiated human HL60 cells after 72 hrs by MTT assay. The class given is functional, cell-based. Conditions: HL-60, light or radiation study. The procedure, abridged:
as §4

What is called IC50 is the concentration needed to halve the response being measured. Low readings indicate higher potency, high ones lower potency.

Active and inactive are the calls of the source. The rule behind the calls is not given here.

In the case of `CCOC(=O)c1c2c(c(C)n1C)-c1c(cc(S(=O)(=O)c3ccccc3)c(=O)n1C)CC2`, the result in data set [1], in data set [2], in data set [7], in data set [11], in data set [14] and in [18] was inactive. The result in [3] was Active. The Activity in data set [4] stood at 8.6%; in data set [6], 43%; in data set [9], 14.4%; in [10], 5.3%; in data set [12] it was 55.6%; in data set [13], 21.4%. The Activity in [15] was 46.9%; in data set [20], 39.1%. Also, the Stability entry in data set [5] is given as “Unstable”. Besides, the IC50 in [8] turned out to be 800 nM; in data set [16], 900 nM; in data set [17] it was 1300 nM; in data set [21], 1200 nM. Further, the viability at 5 µM in data set [19] came out at 70.1%.
